Measurements taken from ChEMBL document CHEMBL1154383, “Novel biphenylcarboxylic acid peroxisome proliferator-activated receptor (PPAR) delta selective antagonists” (Bioorg Med Chem Lett, 2009).
Calls of active or inactive are those of the source. The calls are words filed in the database; no cut-off is given here.

Key:
[1] = target: T1, Peroxisome proliferator-activated receptor delta (Homo sapiens, UniProt Q03181); test: Agonist activity at PPARdelta receptor expressed in HEK293 cells co-transfected with GAL4 by transactivation assay; format: functional, cell-based
T1 sequence (Q03181 whole entry): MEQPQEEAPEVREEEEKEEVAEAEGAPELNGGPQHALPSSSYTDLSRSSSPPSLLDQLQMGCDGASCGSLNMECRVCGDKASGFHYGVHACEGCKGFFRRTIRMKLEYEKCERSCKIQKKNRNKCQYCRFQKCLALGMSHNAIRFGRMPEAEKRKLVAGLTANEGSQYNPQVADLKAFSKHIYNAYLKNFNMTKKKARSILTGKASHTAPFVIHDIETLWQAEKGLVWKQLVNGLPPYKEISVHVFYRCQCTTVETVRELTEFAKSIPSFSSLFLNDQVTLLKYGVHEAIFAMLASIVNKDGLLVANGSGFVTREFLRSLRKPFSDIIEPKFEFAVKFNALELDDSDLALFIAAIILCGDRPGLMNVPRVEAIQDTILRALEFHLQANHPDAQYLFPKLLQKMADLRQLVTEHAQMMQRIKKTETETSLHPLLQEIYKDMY

[2] = target: T2, Peroxisome proliferator-activated receptor alpha (Homo sapiens, UniProt Q07869); test: Agonist activity at PPARalpha receptor expressed in HEK293 cells co-transfected with GAL4 by transactivation assay; format: functional, cell-based
T2 sequence (Q07869 whole entry): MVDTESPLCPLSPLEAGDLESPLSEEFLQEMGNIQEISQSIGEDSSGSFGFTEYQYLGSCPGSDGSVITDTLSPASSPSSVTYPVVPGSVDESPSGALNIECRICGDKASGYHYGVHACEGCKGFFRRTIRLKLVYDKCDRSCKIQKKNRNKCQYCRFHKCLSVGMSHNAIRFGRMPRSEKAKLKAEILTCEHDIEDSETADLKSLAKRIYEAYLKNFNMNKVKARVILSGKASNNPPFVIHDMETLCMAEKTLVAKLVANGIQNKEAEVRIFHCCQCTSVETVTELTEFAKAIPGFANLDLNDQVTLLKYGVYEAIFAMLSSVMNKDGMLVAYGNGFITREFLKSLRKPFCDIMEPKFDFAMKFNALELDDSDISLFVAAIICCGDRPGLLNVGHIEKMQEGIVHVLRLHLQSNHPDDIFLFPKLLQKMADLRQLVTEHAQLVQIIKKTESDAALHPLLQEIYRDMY
In short: (§1)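 GAL4-PPARα chimeric receptor transfected into HEK293 cells; cell-based transactivation (agonist mode). Output is EC50, plus % efficacy relative to the positive control fenofibric acid for PPARα.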

[3] = target: T3, Peroxisome proliferator-activated receptor gamma (Homo sapiens, UniProt P37231); test: Agonist activity at PPARgamma receptor expressed in HEK293 cells co-transfected with GAL4 by transactivation assay
T3 sequence (P37231 whole entry): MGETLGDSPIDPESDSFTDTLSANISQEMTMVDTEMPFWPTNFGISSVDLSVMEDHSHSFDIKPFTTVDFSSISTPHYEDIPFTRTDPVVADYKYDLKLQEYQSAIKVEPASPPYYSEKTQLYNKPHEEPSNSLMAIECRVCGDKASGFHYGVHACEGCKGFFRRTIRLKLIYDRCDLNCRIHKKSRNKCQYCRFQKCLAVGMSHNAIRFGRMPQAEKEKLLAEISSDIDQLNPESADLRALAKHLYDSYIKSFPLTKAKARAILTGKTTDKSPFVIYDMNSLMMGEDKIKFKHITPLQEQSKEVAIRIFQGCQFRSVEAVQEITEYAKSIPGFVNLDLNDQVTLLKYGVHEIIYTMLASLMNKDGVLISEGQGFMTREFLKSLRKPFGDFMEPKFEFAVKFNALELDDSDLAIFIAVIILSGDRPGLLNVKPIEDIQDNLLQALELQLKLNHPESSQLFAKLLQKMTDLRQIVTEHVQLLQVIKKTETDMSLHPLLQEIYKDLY

[4] = target: T4, Peroxisome proliferator-activated receptor alpha (Homo sapiens) (UniProt Q07869); test: Agonist activity at PPARalpha receptor expressed in HEK293 cells co-transfected with GAL4 by transactivation assay relative to […]; format: functional, cell-based; in short: as §1
T4 sequence (whole entry): T2 sequence (Q07869 whole entry)

[5] = target: T5, Peroxisome proliferator-activated receptor delta (Homo sapiens) (UniProt Q03181); test: Agonist activity at PPARdelta receptor expressed in HEK293 cells co-transfected with GAL4 at 1 uM by transactivation assay; format: functional, cell-based
T5 sequence (whole entry): T1 sequence (Q03181 whole entry)

[6] = target: Peroxisome proliferator-activated receptor delta (Homo sapiens) (UniProt Q03181); test: Antagonist activity at PPARdelta co-transfected with GAL4-PPAR fusion protein assessed as inhibition of GW501516-induced response by luciferase reporter gene assay
[7] = target: T4, Peroxisome proliferator-activated receptor alpha (Homo sapiens); test: Agonist activity at PPARalpha receptor expressed in HEK293 cells co-transfected with GAL4 up to 10 uM by transactivation assay; format: functional, cell-based
In short: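 HEK293 cells transfected with GAL4-PPAR chimeric receptors (PPARα, δ or γ) in a cell-based transactivation assay. Results given as EC50 and % efficacy relative to a subtype positive control: fenofibric acid for PPARα, GW501516 for PPARδ, ciglitazone for PPARγ.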

[8] = target: T6, Peroxisome proliferator-activated receptor gamma (Homo sapiens) (UniProt P37231); test: Agonist activity at PPARgamma receptor expressed in HEK293 cells co-transfected with GAL4 at 10 uM by transactivation assay; format: functional, cell-based
T6 sequence (whole entry): T3 sequence (P37231 whole entry)

[9] = target: T4, Peroxisome proliferator-activated receptor alpha (Homo sapiens); test: (§2) Agonist activity at PPARalpha receptor expressed in HEK293 cells co-transfected with GAL4 at 1 uM by transactivation assay; format: functional, cell-based
[10] = target: T5, Peroxisome proliferator-activated receptor delta (Homo sapiens); test: Agonist activity at PPARdelta receptor expressed in HEK293 cells co-transfected with GAL4 at 10 uM by transactivation assay; format: functional, cell-based
[11] = target: T3, Peroxisome proliferator-activated receptor gamma
[12] = target: T6, Peroxisome proliferator-activated receptor gamma (Homo sapiens); test: Antagonist activity at PPARgamma co-transfected with GAL4-PPAR fusion protein assessed as inhibition of TIPP703-induced response up to 10 uM by luciferase reporter gene assay; format: functional
In short: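 Cells expressing GAL4-PPARα or GAL4-PPARγ chimeras were stimulated with the agonist TIPP-703, with or without co-treatment at 0.1, 1 or 10 µM. Antagonism was read as dose-dependent reduction of the induced transactivation signal.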

[13] = target: T1, Peroxisome proliferator-activated receptor delta; test: Antagonist activity at PPARdelta co-transfected with GAL4-PPAR fusion protein assessed as inhibition of GW-501516-induced response by luciferase reporter gene assay; format: functional
[14] = target: T2, Peroxisome proliferator-activated receptor alpha; test: as §2; format: functional, cell-based
[15] = target: T4, Peroxisome proliferator-activated receptor alpha (Homo sapiens); test: Antagonist activity at PPARalpha co-transfected with GAL4-PPAR fusion protein assessed as inhibition of TIPP703-induced response up to 10 uM by luciferase reporter gene assay; format: functional
In short: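 Antagonist mode in the GAL4-PPAR chimera system. Cells were stimulated with the agonist TIPP-703, with or without three added test concentrations. Inhibition of the agonist-elicited reporter signal was assessed for dose dependence.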

Question: Which results are given for CCCCOc1ccc(C[C@H](CC)C(=O)O)cc1CNC(=O)c1ccc(C(F)(F)F)cc1F?
Answer: EC50 [1]: 0.72 nM; EC50 [2]: 240 nM; EC50 [3]: 1400 nM

Question: With CCCCOc1ccc(-c2ccc(C)c(C(=O)O)c2)cc1CNC(=O)c1ccc(C(F)(F)F)cc1F as the compound, how does the EC50 [1] read?
Answer: 14 nM

Question: And the Efficacy [4]?
Answer: 100%

Question: And the EC50 [2]?
Answer: 120 nM

Question: With CCCCOc1ccc(-c2ccccc2C(=O)O)cc1CNC(=O)c1ccc(C(F)(F)F)cc1F as the compound, how does the Activity [5] read?
Answer: inactive

Question: And the Activity [6]?
Answer: inactive

Question: And the Activity [7]?
Answer: inactive

Question: And the Activity [8]?
Answer: inactive

Question: And the Activity [9]?
Answer: inactive

Question: Which EC50 [1] does the source give for CCCCOc1ccc(-c2cccc(C(=O)O)c2)cc1CNC(=O)c1ccc(C(F)(F)F)cc1F here?
Answer: 29 nM

Question: What about the Efficacy [4] of the same compound?
Answer: 100%

Question: And the EC50 [2]?
Answer: 790 nM

Question: What does the source list for CCCCOc1ccc(-c2ccc(C(=O)O)o2)cc1CNC(=O)c1ccc(C(F)(F)F)cc1F?
Answer: Activity [5]: inactive; Activity [6]: inactive; Activity [7]: inactive; Activity [8]: inactive; Activity [9]: inactive; Activity [10]: inactive

Question: Which results are given for CCCCOc1ccc(-c2ccc(C(=O)O)cc2C)cc1CNC(=O)c1ccc(C(F)(F)F)cc1F?
Answer: Activity [9]: inactive; IC50 [11]: 10 nM

Question: How did the EC50 [1] turn out when CCCCOc1ccc(-c2ccc(C(=O)O)nc2)cc1CNC(=O)c1ccc(C(F)(F)F)cc1F was run?
Answer: 400 nM

Question: What about the Activity [9] of the same compound?
Answer: inactive

Question: CCCCOc1ccc(-c2ccc(C(=O)O)cc2)cc1CNC(=O)c1ccc(C(F)(F)F)cc1F was tested. Which Activity [12] did it give?
Answer: inactive

Question: What about the Activity [7] of the same compound?
Answer: inactive

Question: And the Activity [8]?
Answer: inactive

Question: And the EC50 [1]?
Answer: 170 nM

Question: And the IC50 [13]?
Answer: 68 nM

Question: And the EC50 [14]?
Answer: Not Active

Question: What about the Activity [15] of the same compound?
Answer: inactive

Question: What does the source list for CCCCOc1ccc(-c2ccc(C(=O)O)c(C)c2)cc1CNC(=O)c1ccc(C(F)(F)F)cc1F?
Answer: EC50 [1]: 45 nM; Efficacy [4]: 100%; EC50 [2]: 3000 nM

Question: Which EC50 [1] does the source give for CCCCOc1ccc(-c2cccc(C(=O)O)c2C)cc1CNC(=O)c1ccc(C(F)(F)F)cc1F here?
Answer: 1.6 nM

Question: And the Efficacy [4]?
Answer: 100%

Question: And the EC50 [2]?
Answer: 130 nM

Question: Which EC50 [1] does the source give for CCCCOc1ccc(-c2cc(C(=O)O)ccc2C)cc1CNC(=O)c1ccc(C(F)(F)F)cc1F here?
Answer: 4.9 nM

Question: And the Efficacy [4]?
Answer: 100%

Question: And the EC50 [2]?
Answer: 570 nM

Question: What does the source list for CCCCOc1ccc(-c2ccc(C(=O)O)cc2F)cc1CNC(=O)c1ccc(C(F)(F)F)cc1F?
Answer: EC50 [1]: 53 nM; Activity [9]: inactive

Question: For CCCCOc1ccc(-c2ccc(C(=O)O)cn2)cc1CNC(=O)c1ccc(C(F)(F)F)cc1F, which Activity [5] is on record?
Answer: inactive

Question: What about the Activity [6] of the same compound?
Answer: inactive

Question: And the Activity [7]?
Answer: inactive

Question: And the Activity [8]?
Answer: inactive

Question: And the Activity [9]?
Answer: inactive

Question: And the Activity [10]?
Answer: inactive
